# What was measured:
# [1] = Antifungal activity against Dendryphiella salina assessed as growth inhibition at 62.5 ug/ml; format: functional; details: Paradendryphiella salina
# Outline: (§1)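 Fungus (Lindra thalassiae, Dendryphiella salina or Fusarium sp.) exposed to sample dissolved in MeOH, serially diluted, added to molten YPM P/S agar; MeOH-only solvent controls plus media-only wells; triplicate wells; 1 mm2 plug of culture transferred per well, 26 °C. Scored when media controls fully covered by hyphae: hyphae-containing squares counted through window screen; % inhibition versus solvent control.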
# [2] = tested on: HeLa; test: Cytotoxicity against human HeLa cells after 48 hrs by MTT assay; format: functional, cell-based
# Outline: (§2)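 HeLa (3000) or HT29 (12 500 cells/well) grown in DMEM with 10% FBS, 5% CO2, 37 °C; treated with graded concentrations 24 h after seeding, DMSO solvent control, then incubated 48 h before MTT viability read-out; IC50 fitted from duplicate experiments.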
# [3] = tested on: Fusarium sp.; test: Antifungal activity against Fusarium sp. assessed as growth inhibition at 6.25 ug/ml; format: functional; details: read-out: GI; outline: as §1
# [4] = Antifungal activity against Dendryphiella salina assessed as growth inhibition at 6.25 ug/ml; format: functional; details: Paradendryphiella salina; outline: as §1
# [5] = tested on: Staphylococcus aureus; test: Antimicrobial activity against Staphylococcus aureus ATCC 6538 after 24 hrs by broth microdilution method; format: functional; details: ATCC 6538, 24 h
# Outline: (§3)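 Broth microdilution in Mueller–Hinton broth; colony grown 6–8 h at 37 °C, adjusted to 0.5 McFarland then diluted 100-fold as inoculum. Treated 24 h at 37 °C, 150 rpm; 0.02% v/v resazurin added, fluorescence read at ex 530/em 590 nm. Oxacillin (S. aureus) or nalidixic acid (P. aeruginosa) positive controls, MHB-only sterility control; % inhibition relative to solvent control.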
# [6] = tested on: Lindra thalassiae; test: Antifungal activity against Lindra thalassiae assessed as growth inhibition at 62.5 ug/ml; format: functional; details: Lindriella thalassiae; read-out: GI; outline: as §1
# [7] = tested on: Pseudomonas aeruginosa; test: Antimicrobial activity against Pseudomonas aeruginosa ATCC 27853 after 24 hrs by broth microdilution method; format: functional; details: ATCC 27853, 24 h; outline: as §3
# [8] = tested on: Fusarium sp.; test: Antifungal activity against Fusarium sp. assessed as growth inhibition at 62.5 ug/ml; format: functional; details: read-out: GI; outline: as §1
# [9] = tested on: Lindra thalassiae; test: Antifungal activity against Lindra thalassiae assessed as growth inhibition at 6.25 ug/ml; format: functional; details: Lindriella thalassiae; read-out: GI; outline: as §1
# [10] = tested on: HT-29; test: Cytotoxicity against human HT-29 cells after 48 hrs by MTT assay; format: functional, cell-based; details: HT-29, 48 h; outline: as §2
# [11] = tested on: HeLa; test: Cytotoxicity against human HeLa cells after 1 to 48 hrs by MTT assay; format: functional, cell-based
# Outline: (§4)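 HeLa and HT29 cultured in DMEM with 10% FBS at 37 °C, 5% CO2, exposed to graded concentrations for 1, 3, 6, 12, 24 or 48 h; MTT viability read-out, IC50 at each time point.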
# [12] = tested on: Lindra thalassiae; test: Antifungal activity against Lindra thalassiae assessed as growth inhibition at 625 ug/ml; format: functional; details: Lindriella thalassiae; read-out: GI; outline: as §1
# [13] = Antifungal activity against Dendryphiella salina assessed as growth inhibition at 625 ug/ml; format: functional; details: Paradendryphiella salina; outline: as §1
# [14] = tested on: HT-29; test: Cytotoxicity against human HT-29 cells after 1 to 48 hrs by MTT assay; format: functional, cell-based; outline: as §4
# [15] = tested on: Fusarium sp.; test: Antifungal activity against Fusarium sp. assessed as growth inhibition at 625 ug/ml; format: functional; details: read-out: GI; outline: as §1
MIC [5],MIC [7],Structure (SMILES),growth inhibition (GI) [1],IC50 [2],inhibition of growth at 6.25 µg/mL [3],growth inhibition (GI) [4],inhibition of growth at 62.5 µg/mL [6],inhibition of growth at 62.5 µg/mL [8],inhibition of growth at 6.25 µg/mL [9],IC50 [10],IC50 [11],inhibition of growth at 625 µg/mL [12],growth inhibition (GI) [13],IC50 [14],inhibition of growth at 625 µg/mL [15]
> 100 µM,> 100 µM,C[C@@H]1[C@H](O)[C@@H](C)/C=C/C=C/C=C/C=C/C=C/C=C/C=C/[C@H](O[C@@H]2O[C@H](C)[C@@H](O)[C@H](N)[C@@H]2O)C[C@@H]2O[C@](O)(C[C@@H](O)C[C@@H](O)[C@H](O)CC[C@@H](O)C[C@@H](O)CC(=O)O[C@H]1C)C[C@H](O)[C@H]2C(=O)O [AMPHOTERICIN B],100%,10 µM,12%,100%,21%,6%,0%,10 µM,,,,,
32 µM,32 µM,C/C1=C/C(=O)OC(C(C)(C)C)CC(O)CCCC(O)CCCC(O)CCCC(O)CCCC(O)CCCC(O)CCCC(O)CCC[C@@H](O)C[C@@H](O)CCC1 (some centres undefined),60%,0.87 µM,35%,0%,100%,100%,40%,0.87 µM,0.87 µM,100%,100%,0.87 µM,100%
,,CC(=O)OC1CCCC(O)CCCC(O)CCCC(O)CCCC(O)CCCC(O)CCC[C@@H](O)C[C@@H](O)CCC/C(C)=C\C(=O)OC(C(C)(C)C)CC(O)CCC1 (some centres undefined),,9.9 µM,,,,,,12 µM,,,,,
,,CC(=O)OC1CCCC(OC(C)=O)CCCC(OC(C)=O)CCCC(OC(C)=O)CCC[C@@H](OC(C)=O)C[C@@H](OC(C)=O)CCC/C(C)=C\C(=O)OC(C(C)(C)C)CC(OC(C)=O)CCCC(OC(C)=O)CCCC(OC(C)=O)CCC1 (some centres undefined),,18 µM,,,,,,58 µM,,,,,

# From ChEMBL document CHEMBL3593174, “Amantelides A and B, Polyhydroxylated Macrolides with Differential Broad-Spectrum Cytotoxicity from a Guamanian Marine Cyanobacterium” (J Nat Prod, 2015)
